According to the EternaBench riboswitch data:

Assays:
MS2 coat protein [1] = assay: apparent Kd, MS2 coat protein; higher = weaker binding; RNA-MaP array
Procedure, shortened: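 On an Illumina sequencing chip, sequenced DNA templates served for transcription of the designed RNAs, which were then bound at room temperature by fluorescently labeled MS2 coat protein at 1.5 nM to 3 μM, with or without input ligand. Apparent Kd is the median of the fits to each cluster's binding curve. Only designs measured on at least 10 clusters were kept.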

MS2 coat protein [2] = assay: apparent Kd, MS2 coat protein; higher = weaker binding; RNA-MaP array; FMN 200 µM where present
Procedure, shortened: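 The apparent Kd is reported as the median of filtered per-cluster binding-curve fits. To get these curves, designs transcribed by stalled E. coli RNA polymerase on Illumina sequencing-chip clusters were titrated with SNAP-549-labelled MS2 coat protein from 0.7 or 1.5 nM, doubling to 3 µM. Titrations were run without and then with constant ligand in 100 mM Tris-HCl pH 7.5, 80 mM KCl, 4 mM MgCl2, BSA, DTT, yeast tRNA and Tween-20, and green signal was normalised to red-channel RNA signal and control-cluster median Fmax.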

[3] = designed as: ON switch for flavin mononucleotide, no ligand
[4] = ligand present: flavin mononucleotide, designed as: ON switch for flavin mononucleotide
[5] = designed as: OFF switch for flavin mononucleotide, no ligand
[6] = ligand present: flavin mononucleotide, designed as: OFF switch for flavin mononucleotide

AAAACUUAUCAGAAGGAACGCACUCAACCGUUGUUAGGAUAUGAUCACCUAACAUGAGGAUCACCCAUGUUCACAGUAGGAGAC
apparent Kd (MS2 coat protein [1]; [3]): 130 nM | apparent Kd (MS2 coat protein [1]; [4]): 89.5 nM

AAAAGCAGGGUCAGGAUAUAGGGUUCACUGUUGGCCUAGAAGGGACAUGAGGAUCACCCAUGUAUAGUAGUGGG
apparent Kd (MS2 coat protein [1]; [5]): 347 nM | apparent Kd (MS2 coat protein [1]; [6]): 262 nM

AAAAGUACAGGAUAUACAUGAGGAUCACCCAUGUCAGAAUAUAAUGAUAAGAAACUGAGUAGAAGGGUAACGAG
apparent Kd (MS2 coat protein [1]; [5]): 28.6 nM | apparent Kd (MS2 coat protein [1]; [6]): 20.3 nM

AAACCCAAAGUUAGGAUAUGCAUUGCCGGCCCUGUGCAGAAGGAACAUGAGGAUCACCCAUGUACUGGUGUUCG
apparent Kd (MS2 coat protein [1]; [5]): 42.7 nM | apparent Kd (MS2 coat protein [1]; [6]): 103 nM

AAAGAACAUGAGGAUCACCCAUGUCAGGAUAUACAAAGACGUAGCAAAGCGGACUCAAGAAGAAGGGACAAGGA
apparent Kd (MS2 coat protein [1]; [5]): 12.8 nM | apparent Kd (MS2 coat protein [1]; [6]): 10.1 nM

AACAUGAGGAUCACCCAUGUCACAUACAAGUGGAGUUCUAUGAGAAGGGCGAAACGAAUGAGCACGCAGGAUAUCAGCGAUAAA
apparent Kd (MS2 coat protein [1]; [3]): 13.5 nM | apparent Kd (MS2 coat protein [1]; [4]): 11.3 nM

AACAUGUGAGGAUAUAGUCAAAAUAGCACAAGUAACAUAAACUAGAAGGCACAUGAGGAUCACCCAUGUGAAUA
apparent Kd (MS2 coat protein [1]; [5]): 7.9 nM | apparent Kd (MS2 coat protein [1]; [6]): 10.6 nM

AACCAUCUCGGCGAUACCAGUGCCUACGAGUACAUGAGGAUCACCCAUGUAGGUGACCGACACCCUUGGCAGCGCGAUUGAGUCA
apparent Kd (MS2 coat protein [1]; designed as: ON switch for theophylline, no ligand): 140 nM | apparent Kd (MS2 coat protein [1]; ligand present: theophylline, designed as: ON switch for theophylline): 70.6 nM

AACCGGCAAGGAUAUACAUGAGGAUCACCCAUGUACGACGCGCUGGCUACGUUUUUAUGUAGAAGGUGCCGACC
apparent Kd (MS2 coat protein [1]; [5]): 6.19 nM | apparent Kd (MS2 coat protein [1]; [6]): 6.26 nM

AACUCCACCGCAGGAUAUCCGGUCUCUCUGUAGACGACAUGAGGAUCACCCAUGUAUCCGGGAAUGGAGAAGGGCGGUGCUCCU
apparent Kd (MS2 coat protein [1]; [5]): 16.4 nM | apparent Kd (MS2 coat protein [1]; [6]): 13 nM

AAGAACCAGAUAGGAUAUCCGUUUAAAUCACAAGGAGAAGGAUCAAAUACAAAACAUGAGGAUCACCCAUGUGGAAGAUAGCUA
apparent Kd (MS2 coat protein [1]; [3]): 33.2 nM | apparent Kd (MS2 coat protein [1]; [4]): 18.7 nM

AAGAGUGUGAGAGGAUAUGCUUACCCAUAUCACAUGAGGAUCACCCAUGUCGGCGAUUGUAUUAUGCAGAAGGCUCAAGGACUC
apparent Kd (MS2 coat protein [1]; [3]): 18.3 nM | apparent Kd (MS2 coat protein [1]; [4]): 9.8 nM

AAGGAAUAUGAGGAUAUUGAUGCGAAACCUACUCAAGAAGGCAUAACAUGAGGAUCACCCAUGUGACCCUUAUA
apparent Kd (MS2 coat protein [1]; [5]): 19.4 nM | apparent Kd (MS2 coat protein [1]; [6]): 34.4 nM

AAGUGACAUGAGGAUCACCCAUGUGAGGAUAUGGCUGAACAGAAAUAUGGGAAAAGAGCCAGAAGGCACGCCGG
apparent Kd (MS2 coat protein [1]; [5]): 62.3 nM | apparent Kd (MS2 coat protein [1]; [6]): 112 nM

UUUUAGCUAGGAUAUACAUUUUUUUUAUUAUCCUCAUUAUUACAUGAGGAUCACCCAUGUAGAAGGAGCAUUUU
apparent Kd (MS2 coat protein [2]; [5]): 237 nM | apparent Kd (MS2 coat protein [2]; [6]): 313 nM

UUUUAGUCAGGAUAUACAUUUUUUUAAUUAUUUAUAAUAUUACAUGAGGAUCACCCAUGUAGAAGGGACAUUUU
apparent Kd (MS2 coat protein [2]; [5]): 28.6 nM | apparent Kd (MS2 coat protein [2]; [6]): 26.2 nM

UUUUAGUGAGGAUAUGUGGCUUCGAUCGUGAGAUCGAGGCUACAGAAGGCACAUGAGGAUCACCCAUGUUCCUU
apparent Kd (MS2 coat protein [2]; [5]): 14.5 nM | apparent Kd (MS2 coat protein [2]; [6]): 46.8 nM

UUUUAUUAGUAGAAGGACGGAGAGUAUGUAGUCGUAGGAUAUACAUAAGACAUGAGGAUCACCCAUGUGUGUAUUUUGGGUAUG
apparent Kd (MS2 coat protein [2]; [5]): 15.7 nM | apparent Kd (MS2 coat protein [2]; [6]): 13.2 nM

UUUUUAUUUGAAGGAUAUACUUAACAUGAGGAUCACCCAUGUGGUGUUGUGAGUGAGUGAGUUUAGUAGAAGGUCAAUUAUUUU
apparent Kd (MS2 coat protein [2]; [5]): 373 nM | apparent Kd (MS2 coat protein [2]; [6]): 703 nM

UUUUUCUCAGGAUAUACAUGAGGAUCACCCAUGUAUAUUGAAGAUAAUACAUGGGAAUGUAGAAGGGAGCUCAU
apparent Kd (MS2 coat protein [2]; [5]): 109 nM | apparent Kd (MS2 coat protein [2]; [6]): 115 nM

UUUUUUAUCGUAGGAUAUAGGUUGAAUAAUAGACUAGAAGGACGUGACAUGAGGAUCACCCAUGUUUUUUAAGUGUCGAAGUGU
apparent Kd (MS2 coat protein [2]; [3]): 26.9 nM | apparent Kd (MS2 coat protein [2]; [4]): 25.7 nM

UUUUUUGUUGUGAGGAUAUCGUAUUUUUUUUGUUACGAGAAGGCACAUGAGGAUCACCCAUGUUUUUUGAUGUU
apparent Kd (MS2 coat protein [2]; [5]): 24.8 nM | apparent Kd (MS2 coat protein [2]; [6]): 56.7 nM

UUUUUUUUAGUAAGGAUAUGAUGCAGGAAACUGCGUCAGAAGGUACAUGAGGAUCACCCAUGUUAAUUUUGUUU
apparent Kd (MS2 coat protein [2]; [5]): 18.8 nM | apparent Kd (MS2 coat protein [2]; [6]): 20.4 nM
